Experimental data from ChEMBL document CHEMBL1144721, “Bioactive triterpene saponins from the roots of Phytolacca americana” (J Nat Prod, 2008).

How the values were obtained:
[1] = biological target: T1, ATP-dependent translocase ABCB1 (Homo sapiens, UniProt P08183); experiment: Inhibition of P-glycoprotein-mediated multidrug resistance in human 2780AD cells assessed as calcein accumulation at 0.25 ug/mL relative to control; assay type: cell-based; parameters: scale not given: the % may be the effect or the level left; settings: a2780 adr
T1 sequence (P08183 whole entry): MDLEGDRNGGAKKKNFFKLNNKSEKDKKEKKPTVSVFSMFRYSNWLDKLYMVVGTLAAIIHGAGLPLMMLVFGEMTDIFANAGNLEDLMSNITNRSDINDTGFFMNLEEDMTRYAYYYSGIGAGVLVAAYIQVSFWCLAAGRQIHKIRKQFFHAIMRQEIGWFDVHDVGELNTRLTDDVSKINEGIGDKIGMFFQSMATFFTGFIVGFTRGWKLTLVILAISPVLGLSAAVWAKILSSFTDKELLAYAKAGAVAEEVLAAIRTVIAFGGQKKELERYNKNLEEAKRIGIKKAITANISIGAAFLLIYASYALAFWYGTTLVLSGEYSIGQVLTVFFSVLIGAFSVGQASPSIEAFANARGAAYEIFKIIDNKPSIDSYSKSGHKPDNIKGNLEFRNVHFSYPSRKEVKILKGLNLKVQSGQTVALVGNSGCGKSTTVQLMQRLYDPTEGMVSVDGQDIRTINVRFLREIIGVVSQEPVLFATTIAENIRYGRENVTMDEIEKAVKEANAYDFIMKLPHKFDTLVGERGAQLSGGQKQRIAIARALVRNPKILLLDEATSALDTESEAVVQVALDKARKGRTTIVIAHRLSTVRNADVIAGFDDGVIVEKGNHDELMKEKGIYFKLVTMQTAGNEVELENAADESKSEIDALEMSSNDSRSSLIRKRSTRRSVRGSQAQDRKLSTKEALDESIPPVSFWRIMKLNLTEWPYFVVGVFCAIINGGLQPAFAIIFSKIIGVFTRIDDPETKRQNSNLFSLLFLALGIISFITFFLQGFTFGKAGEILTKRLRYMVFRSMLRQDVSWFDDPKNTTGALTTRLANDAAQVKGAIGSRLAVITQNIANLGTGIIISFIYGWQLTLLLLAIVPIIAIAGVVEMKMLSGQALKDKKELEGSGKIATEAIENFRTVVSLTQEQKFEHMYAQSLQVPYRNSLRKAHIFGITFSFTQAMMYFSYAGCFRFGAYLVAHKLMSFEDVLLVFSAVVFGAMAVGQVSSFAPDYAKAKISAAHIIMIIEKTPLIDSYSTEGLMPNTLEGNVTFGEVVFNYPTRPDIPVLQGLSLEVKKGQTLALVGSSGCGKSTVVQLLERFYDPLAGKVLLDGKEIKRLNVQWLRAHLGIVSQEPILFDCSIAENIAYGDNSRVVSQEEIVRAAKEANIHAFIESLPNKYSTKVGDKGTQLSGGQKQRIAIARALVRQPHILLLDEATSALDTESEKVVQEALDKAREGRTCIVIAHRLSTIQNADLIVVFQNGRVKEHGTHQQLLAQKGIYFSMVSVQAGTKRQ
Method in brief: (§1)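 Multidrug-resistant human ovarian cancer 2780AD cells exposed to compound at 0.25, 2.5 or 25 μg/mL. Intracellular calcein accumulation measured and expressed as the amount relative to an untreated control (% of control).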

[2] = biological target: T1, ATP-dependent translocase ABCB1; experiment: Inhibition of P-glycoprotein-mediated multidrug resistance in human 2780AD cells assessed as calcein accumulation at 2.5 ug/mL relative to control; assay type: cell-based; parameters: scale not given: the % may be the effect or the level left; settings: a2780 adr; method in brief: as §1
[3] = biological target: T1, ATP-dependent translocase ABCB1; experiment: Inhibition of P-glycoprotein-mediated multidrug resistance in human 2780AD cells assessed as calcein accumulation at 25 ug/mL relative to control; assay type: cell-based; parameters: scale not given: the % may be the effect or the level left; settings: a2780 adr; method in brief: as §1
[4] = tested on: WI-38; experiment: Cytotoxicity against human WI38 cells; assay type: functional, cell-based
Method in brief: (§2)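 IC50 values are the mean of duplicate determinations.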

[5] = tested on: WI-38 VA13; experiment: Cytotoxicity against human VA13 cells; assay type: functional, cell-based; method in brief: as §2
[6] = tested on: HepG2; experiment: Cytotoxicity against human HepG2 cells; assay type: functional, cell-based; method in brief: as §2
[7] = tested on: A549; experiment: Cell viability of human A549 cells after 24 hrs by MTT assay; assay type: functional
Method in brief: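 A549 cells incubated with serial dilutions of compound for 24 h. Viability (%) measured by MTT assay and used to derive IC50. Triplicate cultures.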

[8] = tested on: A549; experiment: Antiinflammatory activity against human A549 cells assessed as inhibition of IL-1-alpha-induced ICAM1 expression after 6 hrs

Row | Compound | Activity [1] [%] | Activity [2] [%] | Activity [3] [%] | IC50 [4] [µM] | IC50 [5] [µM] | IC50 [6] [µM] | Activity [7] [µM] | Activity [8] [µM]
1 | COC(=O)[C@@]1(C)CC[C@]2(C(=O)O[C@@H]3O[C@H](CO)[C@@H](O)[C@H](O)[C@H]3O)CC[C@]3(C)C(=CC[C@@H]4[C@@]5(C)C[C@H](O)[C@H](O[C@@H]6OC[C@@H](O)[C@H](O)[C@H]6O)[C@@](C)(CO)[C@@H]5CC[C@]43C)[C@@H]2C1 | 141 | 132 | 143 | > 121 | 95.2 | > 121 | >121 | >121
2 | COC(=O)[C@@]1(C)CC[C@]2(C(=O)O[C@@H]3O[C@H](CO)[C@@H](O)[C@H](O)[C@H]3O)CC[C@]3(C)C(=C[C@@H](O)[C@@H]4[C@@]5(C)C[C@H](O)[C@H](O[C@@H]6OC[C@@H](O[C@@H]7O[C@H](CO)[C@@H](O)[C@H](O)[C@H]7O)[C@H](O)[C@H]6O)[C@@](C)(CO)[C@@H]5CC[C@]43C)[C@@H]2C1 | 121 | 119 | 124 | > 100 | 94 | > 100 | >100 | >100
3 | COC(=O)[C@@]1(C)CC[C@]2(C(=O)O[C@@H]3O[C@H](CO)[C@@H](O)[C@H](O)[C@H]3O)CC[C@]3(C)C(=C[C@@H](OC)[C@@H]4[C@@]5(C)C[C@H](O)[C@H](O[C@@H]6OC[C@@H](O[C@@H]7O[C@H](CO)[C@@H](O)[C@H](O)[C@H]7O)[C@H](O)[C@H]6O)[C@@](C)(CO)[C@@H]5CC[C@]43C)[C@@H]2C1 | 105 | 100 | 108 | > 98.2 | > 98.2 | > 98.2 | >98.2 | >98.2
4 | COC(=O)[C@@]1(C)CC[C@]2(C(=O)O[C@@H]3O[C@H](CO)[C@@H](O)[C@H](O)[C@H]3O)CC[C@]3(C)C(=CC[C@@H]4[C@@]5(C)CC[C@H](O[C@@H]6OC[C@@H](O)[C@H](O[C@@H]7OC[C@@H](O)[C@H](O)[C@H]7O[C@@H]7O[C@H](CO)[C@@H](O)[C@H](O)[C@H]7O[C@@H]7O[C@@H](C)[C@H](O)[C@@H](O)[C@H]7O)[C@H]6O)[C@@](C)(CO)[C@@H]5CC[C@]43C)[C@@H]2C1 | 93 | 68 | 94 | > 89 | > 89 | > 89 | >89 | >89
5 | COC(=O)[C@@]1(C)CC[C@]2(C(=O)O[C@@H]3O[C@H](CO)[C@@H](O)[C@H](O)[C@H]3O)CC[C@]3(C)C(=CC[C@@H]4[C@@]5(C)C[C@H](O)[C@H](O[C@@H]6OC[C@@H](OC7O[C@H](CO)[C@@H](O)[C@H](O)[C@H]7O)[C@H](O)[C@H]6O)[C@@](C)(CO)[C@@H]5CC[C@]43C)[C@@H]2C1 (stereo partly specified) | 124 | 129 | 123 | > 101 | > 101 | > 101 | >1012 | >320
6 | COC(=O)[C@@]1(C)CC[C@]2(C(=O)O[C@@H]3O[C@H](CO)[C@@H](O)[C@H](O)[C@H]3O)CC[C@]3(C)C(=CC[C@@H]4[C@@]5(C)CC(=O)[C@H](O[C@@H]6OC[C@@H](O[C@@H]7O[C@H](CO)[C@@H](O)[C@H](O)[C@H]7O)[C@H](O)[C@H]6O)[C@@](C)(CO)[C@@H]5CC[C@]43C)[C@@H]2C1 | 98 | 115 | 120 | > 101 | > 101 | > 101 | >101 | >101
7 | COC(=O)[C@@]1(C)CC[C@]2(C(=O)O[C@@H]3O[C@H](CO)[C@@H](O)[C@H](O)[C@H]3O)CC[C@]3(C)C(=CC[C@@H]4[C@@]5(C)CC[C@H](O[C@@H]6OC[C@@H](OC7O[C@H](CO)[C@@H](O)[C@H](O)[C@H]7O)[C@H](O)[C@H]6O)[C@@](C)(CO)[C@@H]5CC[C@]43C)[C@@H]2C1 (stereo partly specified) | 124 | 101 | 126 | > 103 | > 103 | > 103 | >103 | >103
8 | COC(=O)[C@@]1(C)CC[C@]2(C(=O)O)CC[C@]3(C)C(=CC[C@@H]4[C@@]5(C)C[C@H](O)[C@H](O[C@@H]6OC[C@@H](OC7O[C@H](CO)[C@@H](O)[C@H](O)[C@H]7O)[C@H](O)[C@H]6O)[C@@](C)(CO)[C@@H]5CC[C@]43C)[C@@H]2C1 (stereo partly specified) | 111 | 104 | 119 | 7.1 | 117 | 102 | 661 | >383
9 | COC(=O)[C@@]1(C)CC[C@]2(C(=O)O[C@@H]3O[C@H](CO)[C@@H](O)[C@H](O)[C@H]3O)CC[C@]3(C)C(=CC(=O)[C@@H]4[C@@]5(C)C[C@H](O)[C@H](O[C@@H]6OC[C@@H](OC7O[C@H](CO)[C@@H](O)[C@H](O)[C@H]7O)[C@H](O)[C@H]6O)[C@@](C)(CO)[C@@H]5CC[C@]43C)[C@@H]2C1 (stereo partly specified) | 119 | 135 | 155 | > 98.8 | > 98.8 | 97.4 | >98.8 | >98.8
10 | COC(=O)[C@@]1(C)CC[C@]2(C(=O)O)CC[C@]3(C)C(=C[C@@H](OC)[C@@H]4[C@@]5(C)C[C@H](O)[C@H](O[C@@H]6OC[C@@H](O[C@@H]7O[C@H](CO)[C@@H](O)[C@H](O)[C@H]7O)[C@H](O)[C@H]6O)[C@@](C)(CO)[C@@H]5CC[C@]43C)[C@@H]2C1 | 118 | 123 | 135 | > 118 | > 118 | > 118 | >118 | >118
11 | COC(=O)[C@@]1(C)CC[C@]2(C(=O)O[C@@H]3O[C@H](CO)[C@@H](O)[C@H](O)[C@H]3O)CC[C@]3(C)C(=CC[C@@H]4[C@@]5(C)CC[C@H](O[C@@H]6OC[C@@H](O[C@@H]7O[C@H](CO)[C@@H](O)[C@H](O)[C@H]7O)[C@H](O)[C@H]6O[C@@H]6O[C@H](CO)[C@@H](O)[C@H](O)[C@H]6O)[C@@](C)(CO)[C@@H]5CC[C@]43C)[C@@H]2C1 | 126 | 106 | 123 | > 88.2 | > 88.2 | > 88.2 | >88.2 | >88.2
12 | COC(=O)[C@@]1(C)CC[C@]2(C(=O)O)CC[C@]3(C)C(=CC[C@@H]4[C@@]5(C)C[C@H](O)[C@H](O[C@@H]6OC[C@@H](O)[C@H](O)[C@H]6O)[C@@](C)(CO)[C@@H]5CC[C@]43C)[C@@H]2C1 [PHYTOLACCOSIDE B] | 128 | 117 | 123 | 36.2 | 68.9 | 74.7 | 265 | 253
